From PubChem BioAssay
In the library only some 3.5% were active in any assay of this set; here they are far more common.
MrgX1 ag: agonists of human MrgX1 receptor | MrgX1-HEK293 cells, Fluo-4 calcium fluorescence, agonist mode; active compounds read high | Q96LB2 | B-score at 10 µM | 310,000 tested, 0.44% active;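 active = calcium response B-score plate-corrected fluorescence ratio at least 3 library SD, with starting fluorescence B-score inside 5 SD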
Target sequence (Q96LB2 whole entry, looked up): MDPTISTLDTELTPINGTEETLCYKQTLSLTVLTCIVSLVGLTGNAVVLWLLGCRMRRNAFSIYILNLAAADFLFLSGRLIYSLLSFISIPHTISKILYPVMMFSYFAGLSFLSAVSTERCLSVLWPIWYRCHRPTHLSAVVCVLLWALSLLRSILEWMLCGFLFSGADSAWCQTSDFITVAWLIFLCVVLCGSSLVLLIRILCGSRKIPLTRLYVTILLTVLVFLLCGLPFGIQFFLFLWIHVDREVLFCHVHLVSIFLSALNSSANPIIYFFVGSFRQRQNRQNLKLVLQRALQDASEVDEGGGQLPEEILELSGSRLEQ
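times = overnight plating, then 30 min 37 °C plus 30 min room-temperature dye loading | assay system = stable human MrgX1 HEK293 cell line | input = fifteen thousand cells per well | signal = kinetic calcium dye fluorescence, Fluo-4 NW | dosing = compound delivered in addition one of three | read-out = B-scored fluorescence response ratio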
RGS4 act: potentiators or activators of RGS4 | HEK293 M3R/inducible RGS4, carbachol calcium flux Fluo4; active compounds read low | 310,000 tested, 0.92% active | B-score at 10 µM;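 active = B-score of the integrated calcium signal more than 4 SD below the library mean, with starting fluorescence not abnormally high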;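 note: negative B-score means reduced calcium response which marks RGS4 activation or potentiation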
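System – HEK293 FlpIn-TREx cells, stable M3R, doxycycline-inducible RGS4 · Reagent – ECmax carbachol challenge · Times – compound preincubation 20 min at room temperature before agonist · Technique – Fluo4 fluorescence kinetic imaging of calcium · Measure – B score of integrated Fluo4 ratio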
MrgX1 PAM: allosterically activates human MrgX1 receptor signaling | MrgX1-HEK293, Fluo-4 calcium flux, FDSS; active compounds read high | 310,000 tested, 0.63% active | B-score at 10 µM | Q96LB2;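 active = plate-corrected calcium response at least 3 library SD above typical, normal starting fluorescence, not activating the receptor alone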;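 note: compound read alongside a low EC10 to EC30 dose of BAM8-22 agonist; peak minus trough fluorescence over baseline measured at the second addition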
MrgX1 antagonist: antagonists of human MrgX1 receptor; Q96LB2; MRGX1-HEK293 calcium flux, Fluo-4, BAM8-22 antagonism; active compounds read low; B-score at 10 µM; 310,000 tested, 1.3% active;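 active = calcium-response B-score plate-corrected more than 3 library SD below zero, starting fluorescence within 5 deviations, no agonist response on first addition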;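 note: peak minus trough fluorescence over baseline after final BAM8-22 challenge near maximal dose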
RGS4 block: inhibitors of human RGS4. P49798. HEK293 M3R/RGS4 inducible, Fluo-4 calcium flux; active compounds read high; triggered by carbachol at its EC20. B-score at 10 µM. 310,000 tested, 0.45% active. AID 463165;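 active = B-score, a plate-corrected calcium signal, over three deviations above library mean, with baseline fluorescence within five deviations of library mean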;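 note: RGS4 expression induced by doxycycline in cells with stable M3 receptor; B-score is computed from the integrated fluorescence ratio over baseline after carbachol; higher B-score means a larger calcium signal and so more RGS4 inhibition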
Target sequence (P49798 whole entry, looked up): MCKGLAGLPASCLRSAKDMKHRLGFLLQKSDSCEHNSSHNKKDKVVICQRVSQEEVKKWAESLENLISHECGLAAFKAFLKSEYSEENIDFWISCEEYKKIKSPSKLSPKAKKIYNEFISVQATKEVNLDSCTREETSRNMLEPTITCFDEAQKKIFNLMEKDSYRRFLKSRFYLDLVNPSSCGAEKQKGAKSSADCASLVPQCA
* = called active by the depositor.

O=c1cc(-c2ccccc2Cl)oc2ccc([N+](=O)[O-])c(O)c12 was read as MrgX1 ag inactive, RGS4 act inactive, MrgX1 PAM inactive, MrgX1 antagonist inactive and RGS4 block inactive.
`O=C(CN1C(=O)CSCC1=O)NCc1ccc(F)cc1` gave MrgX1 ag inactive, RGS4 act inactive, MrgX1 PAM inactive, MrgX1 antagonist inactive and RGS4 block inactive.
`Cc1cc(-c2ccccc2)nc(N/N=C/c2ccc(O)cc2O)n1` gave MrgX1 ag inactive, RGS4 act -7.2*, MrgX1 PAM inactive, MrgX1 antagonist inactive and RGS4 block inactive.
For CCN(CC)c1ccc(/C=C2\SC(N)=NC2=O)cc1 the results were MrgX1 ag 33.1*, RGS4 act inactive, MrgX1 PAM inactive, MrgX1 antagonist inactive and RGS4 block inactive.
For COc1ccc2nc(NC(=O)C3CCN(S(=O)(=O)c4cnc[nH]4)CC3)sc2c1 the results were MrgX1 ag inactive, RGS4 act inactive, MrgX1 PAM inactive, MrgX1 antagonist inactive and RGS4 block inactive.
Screening Cc1[nH]c2ccccc2c1C(=O)CN1CCC(C)CC1 returned MrgX1 ag inactive, RGS4 act inactive, MrgX1 PAM inactive, MrgX1 antagonist inactive and RGS4 block inactive.
For N#CCSc1n[nH]c2nc3c(c(=O)n12)C1(CCCCC1)Cc1ccccc1-3 the results were MrgX1 ag inactive, RGS4 act inactive, MrgX1 PAM inactive, MrgX1 antagonist inactive and RGS4 block inactive.
Screening CCOc1ccc(S(=O)(=O)N(CCO)CCO)cc1-c1nc2c(C(C)(C)C)nn(C)c2c(=O)[nH]1 returned MrgX1 ag inactive, RGS4 act inactive, MrgX1 PAM inactive, MrgX1 antagonist inactive and RGS4 block inactive.
`COc1cc(C(=O)OCn2nnc3ccccc3c2=O)cc(OC)c1OC` gave MrgX1 ag inactive, RGS4 act inactive, MrgX1 PAM inactive, MrgX1 antagonist inactive and RGS4 block inactive.
Screening O=c1c2ccc(Cl)cc2nc(-c2cccc(C(F)(F)F)c2)n1O returned MrgX1 ag 46.7*, RGS4 act inactive, MrgX1 PAM inactive, MrgX1 antagonist inactive and RGS4 block inactive.
`O=C(CSc1c2c(nc3cc(Cl)ccc13)CCCC2)NCCCN1CCOCC1` gave MrgX1 ag inactive, RGS4 act inactive, MrgX1 PAM inactive, MrgX1 antagonist inactive and RGS4 block inactive.
Screening CS(=O)(=O)N1CCN(C(=O)C2c3ccccc3Oc3ccccc32)CC1 returned MrgX1 ag inactive, RGS4 act -7.48*, MrgX1 PAM inactive, MrgX1 antagonist inactive and RGS4 block inactive.
For CCOC(=O)c1[nH]c2cc(OC)c(OC)cc2c1NC(=O)C(C)N1CCN(Cc2ccccc2)CC1 (centres undefined) the results were MrgX1 ag inactive, RGS4 act -8.65*, MrgX1 PAM inactive, MrgX1 antagonist inactive and RGS4 block inactive.
COc1ccc(N2CCN(C(=O)CCNS(=O)(=O)c3ccccc3)CC2)cc1 was read as MrgX1 ag inactive, RGS4 act inactive, MrgX1 PAM inactive, MrgX1 antagonist inactive and RGS4 block inactive.
`Nc1ccc(N)c(C(=O)O)c1` gave MrgX1 ag inactive, RGS4 act inactive, MrgX1 PAM inactive, MrgX1 antagonist -5.65* and RGS4 block inactive.
`C(=N\n1cnnc1)/c1ccccn1` gave MrgX1 ag inactive, RGS4 act inactive, MrgX1 PAM inactive, MrgX1 antagonist inactive and RGS4 block inactive.
`OCCNc1c2ccccc2nc2c(F)c(F)c(F)c(F)c12` gave MrgX1 ag inactive, RGS4 act inactive, MrgX1 PAM inactive, MrgX1 antagonist -8* and RGS4 block inactive.
For C1=C(c2ccccc2)Nc2ncnn2C1c1ccccc1 (centres undefined) the results were MrgX1 ag inactive, RGS4 act inactive, MrgX1 PAM 8.2*, MrgX1 antagonist inactive and RGS4 block inactive.
For COc1cc(NC(=O)c2cc3nc(C4CC4)cc(C(F)(F)F)n3n2)c(OC)cc1Cl the results were MrgX1 ag inactive, RGS4 act inactive, MrgX1 PAM inactive, MrgX1 antagonist inactive and RGS4 block inactive.
`CC(C)(C)OC(=O)N1CCC2(CC1)Oc1ccc(Cl)cc1C(=O)C21CC(c2ccc(Cl)cc2)=NO1` (centres undefined) gave MrgX1 ag inactive, RGS4 act inactive, MrgX1 PAM inactive, MrgX1 antagonist inactive and RGS4 block inactive.
Screening O=C(c1cc(-c2ccccc2)nc2ccccc12)N1CCN(c2ccccc2O)CC1 returned MrgX1 ag inactive, RGS4 act -7.12*, MrgX1 PAM inactive, MrgX1 antagonist inactive and RGS4 block inactive.
COc1ccc(NC(=O)CSc2nnc(-c3ccccc3)n2N)cc1 was read as MrgX1 ag inactive, RGS4 act inactive, MrgX1 PAM inactive, MrgX1 antagonist inactive and RGS4 block inactive.
Screening CC(C)=CCc1c(O)c(CC=C(C)C)c2c(c1O)C(=O)CC(c1ccc(O)cc1)O2 (centres undefined) returned MrgX1 ag inactive, RGS4 act inactive, MrgX1 PAM inactive, MrgX1 antagonist inactive and RGS4 block inactive.
`Cc1cc(N/N=C/c2cccc(Cl)c2)nc(NCc2ccccc2)n1` gave MrgX1 ag inactive, RGS4 act -7.67*, MrgX1 PAM inactive, MrgX1 antagonist inactive and RGS4 block inactive.
For Cc1ccc(NC(=O)CSc2ncn(-c3ccccc3)n2)cc1C the results were MrgX1 ag inactive, RGS4 act inactive, MrgX1 PAM inactive, MrgX1 antagonist inactive and RGS4 block inactive.
Cn1c(-c2ccc(F)cc2)cnc1NCc1ccccc1F was read as MrgX1 ag inactive, RGS4 act inactive, MrgX1 PAM inactive, MrgX1 antagonist inactive and RGS4 block inactive.
Screening COc1cccc(OC(=O)c2cc3ccccc3oc2=O)c1 returned MrgX1 ag inactive, RGS4 act inactive, MrgX1 PAM inactive, MrgX1 antagonist -5.04* and RGS4 block inactive.
`O=C(O)CCC(=O)NNC(=O)c1ccc(Br)cc1` gave MrgX1 ag inactive, RGS4 act inactive, MrgX1 PAM inactive, MrgX1 antagonist -9.28* and RGS4 block inactive.
`CCc1nc2ccccc2c(C(=O)O)c1C` gave MrgX1 ag inactive, RGS4 act inactive, MrgX1 PAM inactive, MrgX1 antagonist inactive and RGS4 block inactive.
Cc1ccccc1C(OCCN(C(C)C)C(C)C)c1ccccc1 (centres undefined) was read as MrgX1 ag inactive, RGS4 act -8.59*, MrgX1 PAM inactive, MrgX1 antagonist inactive and RGS4 block inactive.
For O=C(N/N=C/c1ccc2cccc(OCc3ccccc3)c2n1)c1ccc(Br)cc1 the results were MrgX1 ag inactive, RGS4 act -10.4*, MrgX1 PAM inactive, MrgX1 antagonist inactive and RGS4 block inactive.
